{"source": "paper PMC12866962", "about": "(Cell host & microbe, 2026)", "key": {"[1]": {"test_system": "ThsA from Escherichia coli", "details": "homologous ThsA from Escherichia coli; cited from earlier work"}, "[2]": {"test_system": "BaY2 Thoeris system (type II)", "assay": "Thoeris protection in liquid media", "type": "cell-based", "details": "for Inhibition of BaY2 Thoeris (phage-induced host population lysis), in words: B. subtilis expressing BaY2 Thoeris, phage SPO1, liquid culture"}, "[3]": {"test_system": "BaY2 Thoeris system (type II)", "assay": "Phage reproduction of SPO1", "type": "cell-based", "details": "PFUs 15 hours post-infection; 1 mM of compound 1, 333 µM of IP6C, 1 mM of compound 5", "procedure,_shortened": "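B. subtilis overnight culture diluted 1:100 in LB; 180 µL added to wells with 2 µL compound stock (DMSO or water). Preincubated 30 min at 30 °C, then ~10,000 PFU SPO1 added; grown at 30 °C, 208 rpm, OD600 every 30 min. After 15 h, cleared supernatant (16,000 g, 10 min) titred by 5 µL drops of 1:10 dilutions on undefended B. subtilis soft-agar lawns.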"}, "BaY2ThsB [4]": {"target": "T1, BaY2ThsB (Bacillus amyloliquefaciens, UniProt I2C644)", "T1 sequence (I2C644 whole entry)": "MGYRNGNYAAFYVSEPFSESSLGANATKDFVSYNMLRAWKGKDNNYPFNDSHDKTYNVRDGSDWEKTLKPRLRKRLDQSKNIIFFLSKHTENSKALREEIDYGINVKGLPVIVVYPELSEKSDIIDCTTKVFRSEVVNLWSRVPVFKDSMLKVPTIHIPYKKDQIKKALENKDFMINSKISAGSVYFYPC", "type": "cell-based", "details": "for His-ADPR production by ThsB: 500 µM of compound, SPO1-infected B. subtilis Pspank-BaY2ThsB, LC-HRMS"}, "[5]": {"test_system": "ThsB (BaY2ThsB or ArThsB)", "assay": "Thermal shift assay", "type": "binding", "details": "5 µM protein, 1 mM compound, in the presence of NAD+", "procedure,_shortened": "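BaY2ThsB or ArThsB was mixed with test compound or buffer in 10 mM HEPES pH 7.5, 150 mM NaCl, 5 mM MgCl2 with NAD+.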"}, "BaY2ThsA^Macro [6]": {"target": "T2, BaY2ThsA^Macro (Bacillus amyloliquefaciens, UniProt I2C645)", "T2 sequence (I2C645 83-297)": "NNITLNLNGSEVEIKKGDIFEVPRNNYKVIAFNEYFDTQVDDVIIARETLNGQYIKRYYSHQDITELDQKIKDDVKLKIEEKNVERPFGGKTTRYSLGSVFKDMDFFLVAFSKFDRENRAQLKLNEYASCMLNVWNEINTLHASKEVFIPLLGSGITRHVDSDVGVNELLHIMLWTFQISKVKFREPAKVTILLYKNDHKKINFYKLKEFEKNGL", "assay": "IP6C-ADPR and His-ADPR pull-down with BaY2ThsA^Macro", "type": "binding, Bacillus amyloliquefaciens Y2"}, "[7]": {"test_system": "P. aeruginosa MRSN11538 Thoeris system cloned into P. aeruginosa PAO1", "assay": "Thoeris protection in liquid media, P. aeruginosa PAO1:Thoeris + Lit1", "type": "cell-based", "details": "Pseudomonas aeruginosa, PAO1, read-out: IC50 (inhibition of type II Thoeris in P. aeruginosa PAO1:Thoeris)"}, "[8]": {"test_system": "P. aeruginosa MRSN11538 Thoeris system cloned into P. aeruginosa PAO1", "assay": "Phage reproduction of Lit1 on P. aeruginosa PAO1:Thoeris II", "type": "cell-based, Pseudomonas aeruginosa", "details": "PFUs 15 hours post-infection; 1 mM of IP6C, 8.2 mM of nicotinamide", "procedure,_shortened": "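Overnight P. aeruginosa diluted 1:100 into LB + 10 mM MgSO4. 180 µL went into wells holding 2 µL test compound stock in DMSO or water. After 30 min at 37 °C, ~10,000 PFU Lit1 was added and OD600 read every 30 min at 37 °C. At 15 h, supernatant (16,000 g, 10 min) was titred by drop plaque assay on undefended P. aeruginosa.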"}, "[9]": {"test_system": "E. faecalis DS16 Thoeris system cloned into E. faecalis OG1RF", "assay": "Thoeris protection in liquid media, E. faecalis OG1RF:Thoeris + NPV1", "type": "cell-based", "details": "Enterococcus faecalis, read-out: IC50 (inhibition of type II Thoeris in E. faecalis OG1RF:Thoeris)"}, "[10]": {"test_system": "E. faecalis DS16 Thoeris system cloned into E. faecalis OG1RF", "assay": "Phage reproduction of NPV1 on E. faecalis OG1RF:Thoeris", "type": "cell-based, Enterococcus faecalis", "details": "PFUs 15 hours post-infection; 10 mM of IP6C, 8.2 mM of nicotinamide", "procedure,_shortened": "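Overnight E. faecalis was diluted 1:1000 into THB + 10 mM MgSO4 and added to compound-containing wells. After 1 h at 37 °C, ~1,000 PFUs NPV1 were added, with OD600 read every 30 min. At 15 h, culture was spun at 16,000 g for 10 min. Supernatant PFUs were titred by small-drop plaque assay on defenceless E. faecalis and compared with input PFUs. Mean ± SEM, three biological replicates.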"}, "[11]": {"test_system": "Thoeris system in the P. aeruginosa MRSN11538 clinical isolate", "type": "cell-based", "details": "Pseudomonas aeruginosa, read-out: IC50 (sensitization of P. aeruginosa MRSN11538 WT to Lit1)", "procedure,_shortened": "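Liquid lysis assay. Host overnight culture diluted 1:100 into LB + 10 mM MgSO4; 180 µL added per well over 2 µL test compound stock (DMSO or water); 30 min at 37 °C before ~10,000 PFU Lit1. OD600 recorded every 30 min at 37 °C. Thoeris strength derived from integrated area under the lysis curve, normalized to no-compound and no-defense controls.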"}, "[12]": {"test_system": "Thoeris system in the P. aeruginosa MRSN11538 clinical isolate", "assay": "Phage reproduction of Lit1 on P. aeruginosa MRSN11538", "type": "cell-based, Pseudomonas aeruginosa", "details": "PFUs 20 hours post-infection; 1 mM of IP6C, 8.2 mM of nicotinamide"}, "[13]": {"test_system": "P. aeruginosa PAO1:Thoeris", "assay": "Preliminary phage therapy model in mice infected with PAO1:Thoeris", "type": "in vivo, BALB/c mice", "details": "PAO1:Thoeris i.p. infection, IP6C only"}, "[14]": {"assay": "Toxicity test of compounds in mice", "type": "in vivo"}, "[15]": {"test_system": "human cell lines (hTERT RPE-1, HDFn)", "assay": "Human cell viability assay", "type": "cell-based", "details": "72 hours, Cell Titer Glo 2.0", "procedure,_shortened": "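hTERT RPE-1 and neonatal dermal fibroblasts were kept in DMEM with 10% FBS, penicillin/streptomycin, 37 °C, 5% CO2, and tested mycoplasma-negative. Cells were seeded at 2,000/well. After 24 h, medium was replaced with 0.1% DMSO vehicle or test compound (stock 1 M in DMSO), six replicate wells per dose. Luminescence was read after 72 h and expressed as percent viability relative to vehicle.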"}, "[16]": {"test_system": "Staphylococcus aureus USA300", "assay": "Polymicrobial model culture, S. aureus CFUs", "type": "cell-based", "details": "300 µM IP6C, 8.5 hours"}, "[17]": {"test_system": "Streptococcus sanguinis SK36", "assay": "Polymicrobial model culture, S. sanguinis CFUs", "type": "cell-based", "details": "300 µM IP6C, 8.5 hours", "procedure,_shortened": "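S. aureus USA300, S. sanguinis SK36 and P. aeruginosa PAO1:Thoeris II overnights were mixed 1:1:1, then diluted 1:100 into TSB + 0.5% yeast extract + 10 mM MgSO4. Wells received DMSO or test compound, plus Lit1 (MOI 0.0001) or LB. Incubation was 8.5 h at 37 °C, 5% CO2. CFUs were counted before and after by PBS serial dilution on Streptococcus Selective Agar at 37 °C, 5% CO2. Three replicates.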"}, "[18]": {"assay": "Quantification of IP6C in polymicrobial model culture", "type": "physicochemical", "details": "after 24 hours in polymicrobial co-culture with phage, LC-MS/MS", "procedure,_shortened": "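In the three phage-plus-compound polymicrobial cultures, 1 µL was sampled at start and at 24 h and quenched in 1 mL 90% acetonitrile. Analysis used a HILIC column with 20 mM ammonium acetate pH 9.2 containing medronic acid versus acetonitrile, gradient at 0.4 mL/min. MRM monitored 162.1→117 (quantifier) and 162.1→78.1 (qualifier), quantified against a pure-standard calibration curve.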"}, "BaY2ThsB [19]": {"target": "T1, BaY2ThsB", "assay": "IP6C-ADPR pull-down with BaY2ThsB", "type": "binding, Bacillus amyloliquefaciens Y2", "details": "protein purified from E. coli cells grown with 1.25 mM IP6C", "procedure,_shortened": "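E. coli TOP10 co-expressing DelTM-ThsA-TwinStrep and ThsB-His12 from one pBAD operon was induced at OD600 0.6 with 0.2% L-arabinose, with or without test compound, then grown overnight at 16 °C. ThsB was captured on His-tag magnetic beads, heat-denatured 5 min at 98 °C and centrifuged. Supernatant was analysed by LC-MS (extracted ion chromatogram of conjugate).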"}, "BaY2ThsA^Macro [20]": {"target": "T2, BaY2ThsA^Macro", "assay": "Saturation transfer difference", "type": "binding, Bacillus amyloliquefaciens Y2", "details": "10 µM BaY2ThsA^Macro, 1 mM IP6C-ADPR, competed with 1 mM ADPR"}, "EcThsA^Macro": {"test_system": "EcThsA^Macro", "assay": "ITC experiment", "type": "binding, Escherichia coli"}}}
{"smiles": "Nc1ncnc2c1ncn2[C@@H]1O[C@H](COP(=O)(O)OP(=O)(O)OC[C@H]2OC(O)[C@H](O)[C@@H]2O)[C@@H](O)[C@H]1O", "note": "(some centres unmarked) [ADPR]", "values": [{"measurement": "Kd", "setting": "[1]", "value": "4.6 ± 0.5", "unit": "µM"}]}
{"smiles": "c1ccn2ccnc2c1", "note": "[Compound 26, imidazo[1,2-a]pyridine]", "values": [{"measurement": "Inhibition of BaY2 Thoeris (phage-induced host population lysis), in words", "setting": "[2]", "value": "weak potency"}]}
{"smiles": "NC(=O)c1ccc2nccn2c1", "note": "[IP6C, imidazo[1,2-a]pyridine-6-carboxamide]", "values": [{"measurement": "IC50", "setting": "[2]; Bacillus amyloliquefaciens, read-out: IC50 (inhibition of BaY2 Thoeris)", "value": 10, "unit": "µM"}, {"measurement": "Phage reproduction of SPO1 on B. subtilis expressing BaY2 Thoeris", "setting": "[3]", "value": "promoted the reproduction of SPO1"}, {"measurement": "Intracellular NAD+ level", "setting": "BaY2ThsB [4]; 500 µM of IP6C, after SPO1 infection", "value": "unchanged"}, {"measurement": "His-ADPR production by ThsB", "setting": "BaY2ThsB [4]", "value": "abolished His-ADPR production"}, {"measurement": "Binding to ThsB (melting temperature shift)", "setting": "[5]", "value": "no significant binding"}, {"measurement": "Amount of His-ADPR bound to BaY2ThsA^Macro", "setting": "BaY2ThsA^Macro [6]; E. coli co-expressing BaY2ThsA^Macro and BaY2ThsB grown with 1.25 mM IP6C", "value": "dramatically decreased"}, {"measurement": "IC50", "setting": "[7]", "value": 19, "unit": "µM"}, {"measurement": "Phage propagation of Lit1 on P. aeruginosa PAO1:Thoeris II", "setting": "[8]", "value": "allowed P. aeruginosa phages to propagate"}, {"measurement": "IC50", "setting": "[9]", "value": 8200, "unit": "µM"}, {"measurement": "Phage proliferation of NPV1 on E. faecalis OG1RF:Thoeris", "setting": "[10]", "value": "fully rescued phage proliferation"}, {"measurement": "IC50", "setting": "[11]", "value": 116, "unit": "µM"}, {"measurement": "Phage propagation of Lit1 on P. aeruginosa MRSN11538 WT", "setting": "[12]", "value": "allowed Lit1 phages to successfully propagate"}, {"measurement": "Survival of mice treated with compound only (no phage)", "setting": "[13]", "value": "all mice died within one day"}, {"measurement": "Toxicity to mice", "setting": "[14]; i.p., 50 μL of 20 mg/mL, observed 7 days", "value": "not toxic"}, {"measurement": "Food intake and body weight of mice", "setting": "[14]; mice treated with IP6C", "value": "initially eat less and lose weight"}, {"measurement": "Toxicity to human cell lines", "setting": "[15]", "value": "not toxic"}, {"measurement": "S. aureus CFUs in polymicrobial mixture", "setting": "[16]", "value": "unaffected"}, {"measurement": "S. sanguinis CFUs in polymicrobial mixture", "setting": "[17]", "value": "unaffected"}, {"measurement": "Temporal stability: IP6C levels in co-culture", "setting": "[18]", "value": "no measurable decrease"}]}
{"smiles": "NC(=O)c1ccc2n(cc[n+]2[C@@H]2O[C@H](COP(=O)(O)OP(=O)(O)OC[C@H]3O[C@@H](n4cnc5c(N)ncnc54)[C@H](O)[C@@H]3O)[C@@H](O)[C@H]2O)c1", "note": "[IP6C-ADPR]", "values": [{"measurement": "Intracellular concentration of IP6C-ADPR", "setting": "BaY2ThsB [4]; IPTG-inducible BaY2ThsB expression system, cells grown with IP6C, approximated with IP6C-ADPR standard", "value": "around 700 nM"}, {"measurement": "Co-purification of IP6C-ADPR with BaY2ThsB", "setting": "BaY2ThsB [19]", "value": "did not co-purify with BaY2ThsB"}, {"measurement": "IP6C-ADPR detected in purified BaY2ThsA^Macro", "setting": "BaY2ThsA^Macro [6]; protein co-expressed with BaY2ThsB in E. coli grown with 1.25 mM IP6C", "value": "no IP6C-ADPR was detected"}, {"measurement": "Binding to BaY2ThsA^Macro by STD NMR", "setting": "BaY2ThsA^Macro [20]", "value": "binds poorly"}, {"measurement": "Binding to EcThsA^Macro by ITC", "setting": "EcThsA^Macro", "value": "did not reveal any interpretable binding"}]}
{"smiles": "N[C@@H](Cc1c[nH]cn1)C(=O)O", "note": "[histidine, reference compound]", "values": [{"measurement": "Binding to ThsB (melting temperature shift)", "setting": "[5]", "value": "no significant binding"}]}
{"smiles": "NC(=O)c1cccnc1", "note": "[nicotinamide]", "values": [{"measurement": "Inhibition of BaY2 Thoeris (phage-induced host population lysis), in words", "setting": "[2]; listed as 9", "value": "fully inhibited the Thoeris defense"}, {"measurement": "His-ADPR production by ThsB", "setting": "BaY2ThsB [4]", "value": "inhibited His-ADPR production"}, {"measurement": "IC50", "setting": "[7]", "value": 185, "unit": "µM"}, {"measurement": "Phage propagation of Lit1 on P. aeruginosa PAO1:Thoeris II", "setting": "[8]", "value": "allowed P. aeruginosa phages to propagate"}, {"measurement": "IC50", "setting": "[9]", "value": 1500, "unit": "µM"}, {"measurement": "Phage proliferation of NPV1 on E. faecalis OG1RF:Thoeris", "setting": "[10]", "value": "fully rescued phage proliferation"}, {"measurement": "IC50", "setting": "[11]", "value": 838, "unit": "µM"}, {"measurement": "Phage propagation of Lit1 on P. aeruginosa MRSN11538 WT", "setting": "[12]", "value": "allowed Lit1 phages to successfully propagate"}]}
